Source: ChEMBL document CHEMBL3616379, “From carbohydrates to drug-like fragments: Rational development of novel α-amylase inhibitors” (Bioorg Med Chem, 2015)
Active and inactive are the calls of the source. No cut-off for these calls is given here.

Target: T1, Alpha-amylase 1A (Homo sapiens, UniProt P0DUB6)
T1 sequence (P0DUB6 whole entry): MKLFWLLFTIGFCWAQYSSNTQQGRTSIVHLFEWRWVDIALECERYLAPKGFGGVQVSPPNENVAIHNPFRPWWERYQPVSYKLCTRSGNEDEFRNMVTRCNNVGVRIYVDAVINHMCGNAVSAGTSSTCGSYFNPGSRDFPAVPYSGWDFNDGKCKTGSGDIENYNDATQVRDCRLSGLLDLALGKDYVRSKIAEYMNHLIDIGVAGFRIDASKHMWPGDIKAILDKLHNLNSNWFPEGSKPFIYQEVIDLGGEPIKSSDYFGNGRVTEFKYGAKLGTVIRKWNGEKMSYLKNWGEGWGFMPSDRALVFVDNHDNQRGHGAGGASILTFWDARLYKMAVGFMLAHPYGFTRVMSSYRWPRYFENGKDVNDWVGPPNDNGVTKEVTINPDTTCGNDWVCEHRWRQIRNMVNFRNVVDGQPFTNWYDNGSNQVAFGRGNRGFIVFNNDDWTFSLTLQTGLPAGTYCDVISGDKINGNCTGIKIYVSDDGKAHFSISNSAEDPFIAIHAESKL
Assay: Inhibition of human salivary alpha-amylase using GalG2CNP as substrate by UV-Vis spectrophotometric analysis
Conditions: not given

SMILES	IC50
Cc1cc(C=O)c(O)c(/C=N/N=C(/N/N=C/c2cc(C)cc(C=O)c2O)SCc2ccccc2)c1	ND(Insoluble)

Same assay, conditions: read-out: IC50

SMILES	IC50 [µM]
COc1cccc(NC(=N)Nc2nc(O)cc(CSc3ccccn3)n2)c1	330
C/C(=N\NC(=O)CCC(=O)Nc1ccccc1C)c1ccc(O)cc1O	850
CC(=O)N1CCN(C2=NC(=O)/C(=C\c3ccccc3O)S2)CC1	700
COc1ccc(Nc2nc(-c3ccccc3O)cs2)cc1	40
COc1cc(Br)cc(/C=C2/SC(Nc3cccc(C(=O)O)c3)=NC2=O)c1O	260
Oc1ccc(Nc2nc(-c3ccc(Cl)cc3)cs2)cc1	1040
CC(O)CNCCNCc1ccc(-c2ccccc2F)o1 (stereo not drawn)	1000
Oc1ccc(Nc2nc(-c3ccccc3)cs2)cc1	1270
COc1cccc(C2NC(c3cccc(OC)c3O)C([N+](=O)[O-])C(C)(C)C2[N+](=O)[O-])c1O (stereo not drawn)	300
Cc1ccc(O)c(Cc2cc(C)cc(Cc3cc(C)ccc3O)c2O)c1	200
Oc1ccc(Nc2nc(-c3ccc(O)cc3O)cs2)cc1	138
CCc1cc(-c2n[nH]c(C(=O)O)c2-c2ccc3c(c2)OCO3)c(O)cc1O	4000
Cc1[nH]nc(-c2ccc(O)cc2O)c1Oc1ccc(C(=O)O)cc1	4000
O=C(O)c1ccc(Nc2nc(-c3ccc(O)cc3O)cs2)cc1	680
O=C(O)c1ccc(Nc2nc(-c3ccc(O)cc3O)cs2)cc1O	642
Cc1ccc(-c2csc(Nc3ccc(O)cc3)n2)cc1	735
O=C(O)c1cccc(N2C(=O)/C(=C/c3ccccc3O)SC2=S)c1	62
Nc1ccc(Nc2nc(-c3ccc(Cl)cc3Cl)cs2)cc1	270
Oc1ccc(Nc2nc(-c3ccc(O)cc3)cs2)cc1	492
O=C1S/C(=C\c2cc(Cl)ccc2O)C(=O)N1Cc1cccc([N+](=O)[O-])c1	50

Target: T2, Alpha-amylase 1A (Homo sapiens) (UniProt P0DUB6)
T2 sequence (whole entry): T1 sequence (P0DUB6 whole entry)
Assay: Competitive inhibition of human salivary alpha-amylase using GalG2CNP as substrate by Lineweaver-Burk plot analysis
Conditions: not given
Procedure, shortened: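 Inhibition mode assigned from Lineweaver-Burk plots. Human salivary α-amylase (2 nM) started reactions containing GalG2CNP (0.75–4 mM) and inhibitor in DMSO, in 50 mM MES pH 6.0 with 5 mM Ca(OAc)2, 51.5 mM NaCl, 152 mM NaN3 at 37°C. Rates from continuous 400 nm absorbance of released CNP.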

SMILES	Inhibition mode
Cc1ccc(O)c(Cc2cc(C)cc(Cc3cc(C)ccc3O)c2O)c1	Active
Oc1ccc(Nc2nc(-c3ccc(O)cc3O)cs2)cc1	Active
O=C1S/C(=C\c2cc(Cl)ccc2O)C(=O)N1Cc1cccc([N+](=O)[O-])c1	Active

Target: T2, Alpha-amylase 1A (Homo sapiens)
Assay: Potency index, ratio of BAS 04880564 IC50 to compound IC50 for human salivary alpha-amylase
Conditions: not given

SMILES	Ratio IC50
COc1ccc(Nc2nc(-c3ccccc3O)cs2)cc1	3.45
COc1cc(Br)cc(/C=C2/SC(Nc3cccc(C(=O)O)c3)=NC2=O)c1O	0.53
O=C(O)c1cccc(N2C(=O)/C(=C/c3ccccc3O)SC2=S)c1	2.22
Nc1ccc(Nc2nc(-c3ccc(Cl)cc3Cl)cs2)cc1	0.51
O=C1S/C(=C\c2cc(Cl)ccc2O)C(=O)N1Cc1cccc([N+](=O)[O-])c1	2.76

Target: Alpha amylase (Homo sapiens) (UniProt P0DUB6)
Assay: (§1) Inhibition of alpha-amylase (unknown origin) relative to control
Design: concentration or dose not given beside the values
Conditions: concentration not given here

SMILES	inhibition [%]
C[C@@H]1O[C@@H](O[C@H]2[C@H](Oc3cc(O)c4c(c3)O[C@H](c3ccc(O)cc3)CC4=O)O[C@H](CO)[C@@H](O)[C@@H]2O)[C@H](O)[C@H](O)[C@H]1O	0
C[C@@H]1O[C@@H](Oc2c(-c3ccc(O)c(O)c3)oc3cc(O)cc(O)c3c2=O)[C@H](O)[C@H](O)[C@H]1O	37.6
Oc1cc(O)c2c(c1)O[C@@H](c1ccc(O)c(O)c1)[C@H](O)C2	16
O=c1c(O[C@@H]2O[C@H](CO)[C@@H](O)[C@H](O)[C@H]2O)c(-c2ccc(O)c(O)c2)oc2cc(O)cc(O)c12	12.2
O=c1ccc2cc(O)c(O)cc2o1	17.4
O=c1cc(-c2ccccc2)oc2cc(O)cc(O)c12	5
C[C@@H]1O[C@@H](OC[C@H]2O[C@@H](Oc3c(-c4ccc(O)c(O)c4)oc4cc(O)cc(O)c4c3=O)[C@H](O)[C@@H](O)[C@@H]2O)[C@H](O)[C@H](O)[C@H]1O	20.1
O=c1cc(-c2ccc(O)cc2)oc2cc(O)cc(O)c12	12.4
Oc1cc(O)c2cc(O)c(-c3ccc(O)c(O)c3)[o+]c2c1	12
OC[C@H]1O[C@@H](Oc2ccc(O)cc2)[C@H](O)[C@@H](O)[C@@H]1O	30

Target: T3, Alpha amylase (Homo sapiens, UniProt P0DUB6)
T3 sequence (P0DUB6 whole entry): T1 sequence (P0DUB6 whole entry)
Assay: as §1
Conditions: not given

SMILES	IC50 [µM]
O=C1C[C@@H](c2ccc(O)cc2)Oc2cc(O)cc(O)c21 [NARINGENIN]	1800
O=C(O)/C=C/c1ccc(O)c(O)c1 [CAFFEIC ACID]	4800
O=C(/C=C/c1ccc(O)c(O)c1)O[C@H](Cc1ccc(O)c(O)c1)C(=O)O [ROSMARINIC ACID]	1400
O=C(O)[C@]1(O)C[C@@H](O)[C@@H](O)[C@H](O)C1 [QUINIC ACID]	13000
O=C(O)c1cccc(O)c1O [2,3-DIHYDROXYBENZOIC ACID]	> 7000
O=C(O)c1ccc(O)c(O)c1 [PROTOCATECHUIC ACID]	> 10000
COc1ccc(CCC(=O)O)cc1OC	> 12000
COc1cc(/C=C/C(=O)O)cc(OC)c1O [SINAPINATE]	> 6500
O=C(/C=C/c1ccc(O)c(O)c1)O[C@@H]1C[C@](O)(C(=O)O)C[C@@H](OC(=O)/C=C/c2ccc(O)c(O)c2)[C@H]1O	390
O=C(O)CCc1ccc(O)c(O)c1 [DIHYDROCAFFEIC ACID]	> 14000
O=c1cc(-c2ccc(O)c(O)c2)oc2cc(O[C@@H]3O[C@H](CO)[C@@H](O)[C@H](O)[C@H]3O)cc(O)c12 [GALUTEOLIN]	280
Oc1cc(O)c2c(c1)O[C@H](c1ccc(O)c(O)c1)[C@H](O)C2 [(-)-EPICATECHIN]	3500
COc1cc(/C=C/C(=O)O)ccc1O [FERULATE]	> 5000
O=c1ccc2cc(O[C@@H]3O[C@H](CO)[C@@H](O)[C@H](O)[C@H]3O)c(O)cc2o1 [ESCULIN]	1670
O=C(/C=C/c1ccc(O)c(O)c1)O[C@@H]1C[C@@](OC(=O)/C=C/c2ccc(O)c(O)c2)(C(=O)O)C[C@@H](O)[C@@H]1O [CYNARIN]	> 2000
COc1cc2ccc(=O)oc2cc1O [SCOPOLETIN]	1300

Target: T4, Pancreatic alpha-amylase (Homo sapiens, UniProt P04746)
T4 sequence (P04746 whole entry): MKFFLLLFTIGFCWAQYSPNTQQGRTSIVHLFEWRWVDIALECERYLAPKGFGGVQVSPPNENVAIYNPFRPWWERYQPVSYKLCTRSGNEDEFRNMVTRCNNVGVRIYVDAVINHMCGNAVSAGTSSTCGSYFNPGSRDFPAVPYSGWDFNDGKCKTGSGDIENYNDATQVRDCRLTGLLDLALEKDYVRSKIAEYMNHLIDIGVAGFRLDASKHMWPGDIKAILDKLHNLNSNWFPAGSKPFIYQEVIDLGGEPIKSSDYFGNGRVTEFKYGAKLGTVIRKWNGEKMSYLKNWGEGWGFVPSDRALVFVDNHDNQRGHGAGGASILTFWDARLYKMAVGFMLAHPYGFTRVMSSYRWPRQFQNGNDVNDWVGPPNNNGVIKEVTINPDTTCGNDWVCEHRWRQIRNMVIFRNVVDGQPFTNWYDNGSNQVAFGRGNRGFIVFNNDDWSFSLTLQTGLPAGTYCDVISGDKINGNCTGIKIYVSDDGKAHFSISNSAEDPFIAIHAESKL
Assay: Inhibition of human pancreatic alpha-amylase expressed in Pichia pastoris using amylase as substrate preincubated with substrate for 10 mins followed by protein addition measured every 5 mins by Dixon plot analysis
Conditions: not given

SMILES	Ki [µM]
C[C@H]1O[C@H](O[C@H]2[C@H](O)[C@@H](O)[C@@H](O[C@H]3[C@H](O)[C@@H](O)[C@@H](O[C@H]4[C@H](O)[C@@H](O)[C@@H](O[C@H]5[C@H](O)[C@@H](O)[C@@H](O)O[C@@H]5CO)O[C@@H]4CO)O[C@@H]3CO)O[C@@H]2CO)[C@H](O)[C@@H](O)[C@@H]1N[C@H]1C=C(CO)[C@@H](O[C@H]2O[C@H](CO)[C@@H](O[C@H]3O[C@H](C)[C@@H](N[C@H]4C=C(CO)[C@@H](O)[C@H](O)[C@H]4O)[C@H](O)[C@H]3O)[C@H](O)[C@H]2O)[C@H](O)[C@H]1O	0.0147
C[C@H]1O[C@H](O[C@H]2[C@H](O)[C@@H](O)[C@@H](O[C@H]3[C@H](O)[C@@H](O)[C@@H](O[C@H]4[C@H](O)[C@@H](O)[C@@H](O[C@H]5[C@H](O)[C@@H](O)[C@@H](O)O[C@@H]5CO)O[C@@H]4CO)O[C@@H]3CO)O[C@@H]2CO)[C@H](O)[C@@H](O)[C@@H]1N[C@H]1C=C(CO)[C@@H](O[C@H]2O[C@H](CO)[C@@H](O[C@H]3O[C@H](C)[C@@H](N[C@H]4C=C(CO)[C@@H](O[C@H]5O[C@H](CO)[C@@H](O[C@H]6O[C@H](C)[C@@H](N[C@H]7C=C(CO)[C@@H](O[C@H]8O[C@H](CO)[C@@H](O[C@H]9O[C@H](C)[C@@H](N[C@H]%10C=C(CO)[C@@H](O)[C@H](O)[C@H]%10O)[C@H](O)[C@H]9O)[C@H](O)[C@H]8O)[C@H](O)[C@H]7O)[C@H](O)[C@H]6O)[C@H](O)[C@H]5O)[C@H](O)[C@H]4O)[C@H](O)[C@H]3O)[C@H](O)[C@H]2O)[C@H](O)[C@H]1O	0.0416
CC1OC(OC2C(CO)OC(OC3C(CO)OC(O)C(O)C3O)C(O)C2O)C(O)C(O)C1NC1C=C(CO)C(OC2OC(CO)C(OC3OC(CO)C(O)C(O)C3O)C(O)C2O)C(O)C1O (stereo not drawn)	1.25
